# In paper PMC1301599 (Nucleic Acids Research, 2005):
# Key:
# Format in all cases: cell-based
# [1] = system: HIV-1 Tat-dependent trans-activation (TAR RNA; HIV-1 LTR firefly luciferase) in HeLa Tet-Off/Tat/luc-f/luc-R cells; experiment: Inhibition of Tat-dependent trans-activation in HeLa cell reporter assay; details: for reduction of firefly luciferase activity, 6 h delivery with chloroquine: 6 h incubation in presence of 100 µM chloroquine, then 18 h growth, 0.312-2.5 µM
# In short: (§1)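 HeLa Tet-Off/Tat/luc-f/luc-R cells (HIV-1 LTR-firefly, CMV-Renilla), 10 × 10^3/well, grown 24 h at 37°C. They were exposed 6 h in Opti-MEM with 100 µM chloroquine, with or without test compound diluted from 2.5 µM in that medium. Cells were PBS-washed, then grown 18 h in DMEM/10% FBS. Lysate firefly and Renilla luminescence was read sequentially, normalised to parallel-plate viability absorbance, and expressed as % of cells without test compound. Two replicates, three experiments.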
# [2] = system: constitutive CMV promoter-directed Renilla luciferase in HeLa Tet-Off/Tat/luc-f/luc-R cells; experiment: Control Renilla luciferase expression in HeLa cell reporter assay; details: chloroquine alone treatment; data not shown
# In short: as §1
# [3] = system: HeLa Tet-Off/Tat/luc-f/luc-R cells; experiment: Toxicity assay; details: 100 µM chloroquine; data not shown
# In short: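 This ran on a duplicate plate of HeLa Tet-Off/Tat/luc-f/luc-R cells (10 × 10^3/well, 24 h at 37°C). The plate got 6 h with 100 µM chloroquine in Opti-MEM, then a PBS wash and 18 h in DMEM/10% FBS. Live cells were quantified colorimetrically with the CellTiter 96 AQueous One reagent, absorbance at 490 nm. Two replicates in each of three experiments.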
Compound,"level of firefly luciferase activity, chloroquine alone ([1]; 100 µM chloroquine, no CPP–PNA)","level of Renilla luciferase, chloroquine alone [2]","HeLa cell viability, chloroquine alone [3]","reduction of firefly luciferase activity, 6 h delivery with chloroquine [1]"
CCN(CC)CCCC(C)Nc1ccnc2cc(Cl)ccc12 (centres unmarked) [chloroquine],not significantly affected,reduction,No effect,–
ATCGCTCGCACCATGC (disulfide) [scrambled conjugate 13],–,–,–,no inhibitory activity
CTCCGCAGCTCAGATC (disulfide) [mismatched conjugate 13],–,–,–,no inhibitory activity
